Source: ChEMBL document CHEMBL3612047, “Synthesis, antiproliferative activity and possible mechanism of action of novel 2-acetamidobenzamides bearing the 2-phenoxy functionality” (Bioorg Med Chem, 2015)

How the values were obtained:
Type in all cases: functional
K562 [1] = experiment: Induction of apoptosis in human K562 cells assessed as early apoptotic cells level at 10 uM incubated for 24 hrs by Annexin-V and propidium iodide staining staining based flow cytometry (reference value: 1.6%)
K562 [2] = experiment: Induction of apoptosis in human K562 cells assessed as reduction in pro-caspase-3 levels at 10 uM incubated for 48 hrs by Western blot method relative to basal level; settings: K562, 48 h
Procedure, shortened: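 K562 cells were seeded at 1.5 × 10⁵/well and treated 48 h. Lysate protein was measured by Lowry assay and run on SDS-PAGE. Blots on nitrocellulose were probed with alkaline phosphatase-conjugated antibodies to pro-caspases 3 and 6. Loading was checked by Ponceau red and β-actin immunoblot, with level expressed against basal. Three independent experiments.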

K562 [3] = experiment: Induction of cell cycle arrest in human K562 cells assessed as accumulation at G0/G1 phase at 10 uM incubated for 24 hrs by propidium iodide staining based flow cytometry (reference value: 54.9%)
[4] = Growth inhibition of human BT549 cells by NCI standard protocol based method; settings: BT-549
Procedure, shortened: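 NCI full 60-cell-line panel, 5-dose assay to the NCI standard protocol. GI₅₀ is the molar concentration inhibiting 50% net cell growth. Mean graph midpoint is averaged over all lines; where the effect is not reached, the highest tested concentration is used.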

Structure (SMILES) | Activity (K562 [1]) | inhibition at 10 µM (K562 [2]) | Activity (K562 [3]) | GI50 [4]
NC(=O)c1cc(I)ccc1NC(=O)COc1ccccc1 | 24.5% | 40% | 78.5% | –
COc1cc(NC(=O)COc2ccccc2)c(C(N)=O)cc1OC | 22.7% | 50% | 80% | 770 nM
